In ChEMBL document CHEMBL1139352, “Synthesis and evaluation of novel inhibitors of Pim-1 and Pim-2 protein kinases” (J Med Chem, 2009):

Key:
[1] = system: Mus musculus; test: Toxicity in Swiss Webster mouse assessed as alkaline phosphatase level at 10 mg/kg, ip daily for 7 days measured after 7 days; format: organism-based; design: dose 10 mg/kg, route intraperitoneal; settings: in vivo, 168 h
[2] = target: RAC-gamma serine/threonine-protein kinase (Homo sapiens) (UniProt Q9Y243); test: Inhibition of AKT3 at 5 uM
[3] = target: 3-phosphoinositide-dependent protein kinase 1 (PDPK1) (Homo sapiens) (UniProt O15530); test: Inhibition of PDK1 at 5 uM
Sequence of 3-phosphoinositide-dependent protein kinase 1 (PDPK1) (Homo sapiens) (O15530 whole entry, looked up): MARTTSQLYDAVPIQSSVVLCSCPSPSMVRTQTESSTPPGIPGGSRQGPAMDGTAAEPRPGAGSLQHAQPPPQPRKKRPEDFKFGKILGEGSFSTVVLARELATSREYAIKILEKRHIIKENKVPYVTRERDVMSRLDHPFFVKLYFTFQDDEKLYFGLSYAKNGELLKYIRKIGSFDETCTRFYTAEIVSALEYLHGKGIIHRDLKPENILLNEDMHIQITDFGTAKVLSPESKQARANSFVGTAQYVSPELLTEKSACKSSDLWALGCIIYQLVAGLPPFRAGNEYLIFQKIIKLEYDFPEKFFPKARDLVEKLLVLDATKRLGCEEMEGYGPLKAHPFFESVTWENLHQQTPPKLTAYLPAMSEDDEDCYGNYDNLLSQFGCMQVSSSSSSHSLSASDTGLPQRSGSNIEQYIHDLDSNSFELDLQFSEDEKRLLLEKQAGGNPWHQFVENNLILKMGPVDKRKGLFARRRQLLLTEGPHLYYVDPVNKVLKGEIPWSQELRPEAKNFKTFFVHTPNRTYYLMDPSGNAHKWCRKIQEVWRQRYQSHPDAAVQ

[4] = system: Mus musculus; test: Toxicity in Swiss Webster mouse assessed as hemoglobin level at 10 mg/kg, ip daily for 7 days measured after 7 days; format: organism-based; design: dose 10 mg/kg, route intraperitoneal; settings: in vivo, 168 h
[5] = system: Mus musculus; test: Toxicity in Swiss Webster mouse assessed as creatinine level at 10 mg/kg, ip daily for 7 days measured after 7 days; format: organism-based; design: dose 10 mg/kg, route intraperitoneal; settings: in vivo, 168 h
[6] = target: Cytoplasmic tyrosine-protein kinase BMX (Homo sapiens) (UniProt P51813); test: Inhibition of BMX at 5 uM
[7] = system: Mus musculus; test: Toxicity in Swiss Webster mouse assessed as granulocyte count at 10 mg/kg, ip daily for 7 days measured after 7 days; format: organism-based; design: dose 10 mg/kg, route intraperitoneal; settings: in vivo, 168 h
[8] = target: Proto-oncogene tyrosine-protein kinase Src (Homo sapiens) (UniProt P12931); test: Inhibition of SRC at 5 uM
[9] = target: Interleukin-1 receptor-associated kinase 4 (Homo sapiens) (UniProt Q9NWZ3); test: Inhibition of IRAK4 at 5 uM
[10] = target: Mitogen-activated protein kinase 3 (Homo sapiens) (UniProt P27361); test: Inhibition of Erk1 at 5 uM
Sequence of Mitogen-activated protein kinase 3 (Homo sapiens) (P27361 whole entry): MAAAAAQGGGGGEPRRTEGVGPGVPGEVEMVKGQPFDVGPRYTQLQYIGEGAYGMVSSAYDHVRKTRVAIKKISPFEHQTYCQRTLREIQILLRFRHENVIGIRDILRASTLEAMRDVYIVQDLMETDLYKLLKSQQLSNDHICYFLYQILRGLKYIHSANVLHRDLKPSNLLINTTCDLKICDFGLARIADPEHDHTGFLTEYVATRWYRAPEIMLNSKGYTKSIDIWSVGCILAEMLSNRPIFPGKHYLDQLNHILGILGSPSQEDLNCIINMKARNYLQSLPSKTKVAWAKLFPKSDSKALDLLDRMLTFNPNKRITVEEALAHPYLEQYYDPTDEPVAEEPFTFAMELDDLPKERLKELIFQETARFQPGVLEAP

[11] = system: Mus musculus; test: Toxicity in Swiss Webster mouse assessed as blood urea nitrogen level at 10 mg/kg, ip daily for 7 days measured after 7 days; format: organism-based; design: dose 10 mg/kg, route intraperitoneal; settings: in vivo, 168 h
[12] = system: Mus musculus; test: Toxicity in Swiss Webster mouse assessed as glucose level at 10 mg/kg, ip daily for 7 days measured after 7 days; format: organism-based; design: dose 10 mg/kg, route intraperitoneal; settings: in vivo, 168 h
[13] = system: Mus musculus; test: Toxicity in Swiss Webster mouse assessed as hemoglobin level at 3 mg/kg, ip daily for 7 days measured after 7 days; format: organism-based; design: dose 3 mg/kg, route intraperitoneal
[14] = system: Mus musculus; test: Toxicity in Swiss Webster mouse assessed as albumin level at 10 mg/kg, ip daily for 7 days measured after 7 days; format: organism-based; design: dose 10 mg/kg, route intraperitoneal; settings: in vivo, 168 h
[15] = system: Mus musculus; test: Toxicity in Swiss Webster mouse assessed as alanine aminotransferase level at 10 mg/kg, ip daily for 7 days measured after 7 days; format: organism-based; design: dose 10 mg/kg, route intraperitoneal; settings: in vivo, 168 h
[16] = system: Mus musculus; test: Toxicity in Swiss Webster mouse assessed as alkaline phosphatase level at 3 mg/kg, ip daily for 7 days measured after 7 days; format: organism-based; design: dose 3 mg/kg, route intraperitoneal; settings: in vivo, 168 h
[17] = system: Mus musculus; test: Toxicity in Swiss Webster mouse assessed as granulocyte count at 3 mg/kg, ip daily for 7 days measured after 7 days; format: organism-based; design: dose 3 mg/kg, route intraperitoneal; settings: in vivo, 168 h
[18] = target: Ribosomal protein S6 kinase alpha-5 (Homo sapiens) (UniProt O75582); test: Inhibition of MSK1 at 5 uM
[19] = system: Mus musculus; test: Toxicity in Swiss Webster mouse assessed as albumin level at 3 mg/kg, ip daily for 7 days measured after 7 days; format: organism-based; design: dose 3 mg/kg, route intraperitoneal; settings: in vivo, 168 h
[20] = system: Mus musculus; test: Toxicity in Swiss Webster mouse assessed as creatinine level at 50 mg/kg, ip daily for 7 days measured after 7 days; format: organism-based; design: dose 50 mg/kg, route intraperitoneal; settings: in vivo, 168 h
[21] = system: Mus musculus; test: Toxicity in Swiss Webster mouse assessed as glucose level at 3 mg/kg, ip daily for 7 days measured after 7 days; format: organism-based; design: dose 3 mg/kg, route intraperitoneal; settings: in vivo, 168 h
[22] = target: Serine/threonine-protein kinase MARK1 (Homo sapiens) (UniProt Q9P0L2); test: Inhibition of MARK1 at 5 uM
[23] = system: Mus musculus; test: Toxicity in Swiss Webster mouse assessed as K+ level at 10 mg/kg, ip daily for 7 days measured after 7 days; format: organism-based; design: dose 10 mg/kg, route intraperitoneal; settings: in vivo, 168 h
[24] = target: Vascular endothelial growth factor receptor 2 (Homo sapiens) (UniProt P35968); test: Inhibition of KDR at 5 uM
[25] = Inhibition of CAMK2 at 5 uM
[26] = system: Mus musculus; test: Toxicity in Swiss Webster mouse assessed as K+ level at 3 mg/kg, ip daily for 7 days measured after 7 days; format: organism-based; design: dose 3 mg/kg, route intraperitoneal; settings: in vivo, 168 h
[27] = system: Mus musculus; test: Toxicity in Swiss Webster mouse assessed as granulocyte count at 50 mg/kg, ip daily for 7 days measured after 7 days; format: organism-based; design: dose 50 mg/kg, route intraperitoneal; settings: in vivo, 168 h
[28] = system: Mus musculus; test: Toxicity in Swiss Webster mouse assessed as white blood cell count at 50 mg/kg, ip daily for 7 days measured after 7 days; format: organism-based; design: dose 50 mg/kg, route intraperitoneal; settings: in vivo, 168 h
How it was run: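 Six-week-old female Swiss Webster mice (about 25 g) received intraperitoneal injections daily for 7 days. Doses were 3, 10 or 50 mg/kg, with a vehicle group (30% PEG-400, 5% Tween-80, 65% DMSO). Values are reported as ranges per group.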

[29] = target: Cyclin-dependent kinase 2 (Homo sapiens) (UniProt P24941); test: Inhibition of CDK2 at 5 uM
[30] = target: Dual specificity tyrosine-phosphorylation-regulated kinase 1A (Homo sapiens) (UniProt Q13627); test: Inhibition of DYRK1alpha at 5 uM
[31] = target: Insulin receptor (Homo sapiens) (UniProt P06213); test: Inhibition of INSR at 5 uM
Sequence of Insulin receptor (Homo sapiens) (P06213 28-758 limits assumed): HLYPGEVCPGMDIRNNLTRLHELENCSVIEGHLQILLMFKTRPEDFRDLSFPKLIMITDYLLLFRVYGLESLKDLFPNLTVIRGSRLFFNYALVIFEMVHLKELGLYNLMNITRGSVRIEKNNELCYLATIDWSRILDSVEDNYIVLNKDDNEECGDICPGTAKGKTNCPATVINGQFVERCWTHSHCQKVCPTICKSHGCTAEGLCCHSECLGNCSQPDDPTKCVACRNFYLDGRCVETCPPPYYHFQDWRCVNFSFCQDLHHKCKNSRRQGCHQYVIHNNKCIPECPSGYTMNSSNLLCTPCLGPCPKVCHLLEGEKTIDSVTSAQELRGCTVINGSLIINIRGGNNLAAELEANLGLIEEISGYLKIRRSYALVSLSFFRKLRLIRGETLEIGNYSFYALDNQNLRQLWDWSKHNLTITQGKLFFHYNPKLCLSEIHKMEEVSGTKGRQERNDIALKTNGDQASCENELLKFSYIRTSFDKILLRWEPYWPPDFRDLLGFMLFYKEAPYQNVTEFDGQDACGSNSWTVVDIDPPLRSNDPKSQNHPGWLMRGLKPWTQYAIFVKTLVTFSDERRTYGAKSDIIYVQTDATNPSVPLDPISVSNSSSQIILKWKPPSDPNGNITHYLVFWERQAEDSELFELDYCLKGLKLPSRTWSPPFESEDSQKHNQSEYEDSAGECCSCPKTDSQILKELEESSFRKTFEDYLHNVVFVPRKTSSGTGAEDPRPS
Sequence of Insulin receptor (Homo sapiens) (P06213 763-1382 limits assumed): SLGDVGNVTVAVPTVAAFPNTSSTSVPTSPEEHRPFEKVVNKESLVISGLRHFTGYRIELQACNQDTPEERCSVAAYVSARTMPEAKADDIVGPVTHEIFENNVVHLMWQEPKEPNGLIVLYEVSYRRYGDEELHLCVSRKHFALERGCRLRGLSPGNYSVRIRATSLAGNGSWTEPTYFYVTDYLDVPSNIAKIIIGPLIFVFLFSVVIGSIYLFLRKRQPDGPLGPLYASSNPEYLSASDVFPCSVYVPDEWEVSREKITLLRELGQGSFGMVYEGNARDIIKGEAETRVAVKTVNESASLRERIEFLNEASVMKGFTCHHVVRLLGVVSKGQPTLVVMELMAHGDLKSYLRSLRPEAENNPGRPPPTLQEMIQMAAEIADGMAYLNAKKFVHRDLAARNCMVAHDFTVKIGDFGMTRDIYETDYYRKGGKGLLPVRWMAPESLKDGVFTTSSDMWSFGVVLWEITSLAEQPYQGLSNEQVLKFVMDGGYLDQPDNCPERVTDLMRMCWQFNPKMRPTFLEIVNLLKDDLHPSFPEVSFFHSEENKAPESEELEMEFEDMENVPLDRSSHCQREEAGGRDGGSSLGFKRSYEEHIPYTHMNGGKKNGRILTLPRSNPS

[32] = target: Fibroblast growth factor receptor 1 (Homo sapiens) (UniProt P11362); test: Inhibition of FGFR1 at 5 uM
Sequence of Fibroblast growth factor receptor 1 (Homo sapiens) (P11362 22-822 limits assumed): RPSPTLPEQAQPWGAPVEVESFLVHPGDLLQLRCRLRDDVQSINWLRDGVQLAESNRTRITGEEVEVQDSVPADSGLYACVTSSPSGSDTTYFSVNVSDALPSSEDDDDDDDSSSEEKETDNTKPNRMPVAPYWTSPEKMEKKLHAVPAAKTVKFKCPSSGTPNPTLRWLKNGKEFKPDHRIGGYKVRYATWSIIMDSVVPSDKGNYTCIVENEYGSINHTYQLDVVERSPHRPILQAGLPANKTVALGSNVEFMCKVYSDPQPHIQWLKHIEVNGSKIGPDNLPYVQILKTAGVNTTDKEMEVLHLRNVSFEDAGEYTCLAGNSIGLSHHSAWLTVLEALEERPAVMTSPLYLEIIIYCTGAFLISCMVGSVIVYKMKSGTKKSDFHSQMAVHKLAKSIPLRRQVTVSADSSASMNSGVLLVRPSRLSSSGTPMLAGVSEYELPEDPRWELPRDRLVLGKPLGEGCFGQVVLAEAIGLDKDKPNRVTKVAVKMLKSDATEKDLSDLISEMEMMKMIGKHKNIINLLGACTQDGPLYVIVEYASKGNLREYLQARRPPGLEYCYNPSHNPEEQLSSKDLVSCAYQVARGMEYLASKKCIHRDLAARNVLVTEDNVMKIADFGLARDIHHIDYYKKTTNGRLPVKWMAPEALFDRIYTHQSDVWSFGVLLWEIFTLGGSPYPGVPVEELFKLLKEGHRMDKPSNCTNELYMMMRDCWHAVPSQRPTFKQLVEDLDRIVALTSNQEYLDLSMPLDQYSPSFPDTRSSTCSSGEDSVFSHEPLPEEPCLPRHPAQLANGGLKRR

[33] = system: Mus musculus; test: Toxicity in Swiss Webster mouse assessed as amylase level at 50 mg/kg, ip daily for 7 days measured after 7 days; format: organism-based; design: dose 50 mg/kg, route intraperitoneal; settings: in vivo, 168 h
[34] = system: Mus musculus; test: Toxicity in Swiss Webster mouse assessed as phosphate level at 10 mg/kg, ip daily for 7 days measured after 7 days; format: organism-based; design: dose 10 mg/kg, route intraperitoneal; settings: in vivo, 168 h
[35] = Antitumor activity against mouse JC cells xenografted BALB/c mouse assessed as tumor growth inhibition at 50 mg/kg, ip for 5 days per week; format: functional; design: scale not given: the % may be the effect or the level left; settings: route intraperitoneal
How it was run: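 Syngeneic model: female Balb/c mice were implanted subcutaneously with 1 × 10⁶ JC murine mammary adenocarcinoma cells in PBS. Once tumors were palpable, mice were randomized into groups. They received intraperitoneal injections once daily, five days per week, of either vehicle (50% DMSO : 50% PBS) or 50 mg/kg. Tumor volume was taken as (L × W²)/2. n = 5 mice per group; mean ± standard error.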

[36] = target: MAP kinase-activated protein kinase 2 (Homo sapiens) (UniProt P49137); test: Inhibition of MAPKAPK2 at 5 uM
Sequence of MAP kinase-activated protein kinase 2 (Homo sapiens) (P49137 whole entry, looked up): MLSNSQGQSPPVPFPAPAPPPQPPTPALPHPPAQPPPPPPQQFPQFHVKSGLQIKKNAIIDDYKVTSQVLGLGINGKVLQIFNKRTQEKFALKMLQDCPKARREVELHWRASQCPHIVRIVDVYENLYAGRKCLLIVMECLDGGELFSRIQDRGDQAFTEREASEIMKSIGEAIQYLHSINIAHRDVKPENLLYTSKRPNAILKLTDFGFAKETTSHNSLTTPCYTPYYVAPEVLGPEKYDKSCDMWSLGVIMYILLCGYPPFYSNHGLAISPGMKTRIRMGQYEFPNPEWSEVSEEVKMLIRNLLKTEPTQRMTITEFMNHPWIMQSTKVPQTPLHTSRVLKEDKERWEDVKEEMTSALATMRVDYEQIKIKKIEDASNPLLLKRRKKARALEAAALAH

[37] = target: Serine/threonine-protein kinase D2 (Homo sapiens) (UniProt Q9BZL6); test: Inhibition of PKD2 at 5 uM
[38] = target: Serine/threonine-protein kinase Sgk1 (Homo sapiens) (UniProt O00141); test: Inhibition of SGK1 at 5 uM
Sequence of Serine/threonine-protein kinase Sgk1 (Homo sapiens) (O00141 whole entry): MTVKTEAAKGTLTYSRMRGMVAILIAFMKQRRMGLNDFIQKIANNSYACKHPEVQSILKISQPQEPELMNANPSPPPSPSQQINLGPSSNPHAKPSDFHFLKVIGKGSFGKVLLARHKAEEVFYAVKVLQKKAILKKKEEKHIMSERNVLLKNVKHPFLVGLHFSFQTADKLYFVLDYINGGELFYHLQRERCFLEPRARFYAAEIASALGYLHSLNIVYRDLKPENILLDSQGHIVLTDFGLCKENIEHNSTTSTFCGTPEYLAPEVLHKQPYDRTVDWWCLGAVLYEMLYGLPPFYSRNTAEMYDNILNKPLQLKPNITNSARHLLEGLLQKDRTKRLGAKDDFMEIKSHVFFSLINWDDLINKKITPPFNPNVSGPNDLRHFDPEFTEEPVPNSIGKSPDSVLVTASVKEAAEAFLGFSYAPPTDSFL

[39] = target: Protein kinase C zeta type (Homo sapiens) (UniProt Q05513); test: Inhibition of PKCzeta at 5 uM
Sequence of Protein kinase C zeta type (Homo sapiens) (Q05513 whole entry): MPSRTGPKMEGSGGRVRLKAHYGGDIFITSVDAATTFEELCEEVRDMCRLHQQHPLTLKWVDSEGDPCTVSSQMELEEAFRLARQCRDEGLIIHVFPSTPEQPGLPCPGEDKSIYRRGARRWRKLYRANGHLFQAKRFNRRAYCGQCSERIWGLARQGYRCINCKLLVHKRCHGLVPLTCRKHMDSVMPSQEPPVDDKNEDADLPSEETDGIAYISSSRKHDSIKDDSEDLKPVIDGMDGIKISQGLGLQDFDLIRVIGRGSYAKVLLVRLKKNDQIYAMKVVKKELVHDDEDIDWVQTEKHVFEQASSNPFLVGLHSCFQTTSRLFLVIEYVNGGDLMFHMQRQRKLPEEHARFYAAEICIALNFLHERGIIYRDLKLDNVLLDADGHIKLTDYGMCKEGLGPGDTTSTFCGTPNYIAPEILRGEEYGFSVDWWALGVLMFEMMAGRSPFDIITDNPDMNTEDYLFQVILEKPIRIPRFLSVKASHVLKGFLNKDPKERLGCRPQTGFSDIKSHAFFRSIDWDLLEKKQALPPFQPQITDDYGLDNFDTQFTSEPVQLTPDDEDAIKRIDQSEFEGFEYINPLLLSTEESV

[40] = target: Aurora kinase A (Homo sapiens) (UniProt O14965); test: Inhibition of AurA at 5 uM
Sequence of Aurora kinase A (Homo sapiens) (O14965 whole entry): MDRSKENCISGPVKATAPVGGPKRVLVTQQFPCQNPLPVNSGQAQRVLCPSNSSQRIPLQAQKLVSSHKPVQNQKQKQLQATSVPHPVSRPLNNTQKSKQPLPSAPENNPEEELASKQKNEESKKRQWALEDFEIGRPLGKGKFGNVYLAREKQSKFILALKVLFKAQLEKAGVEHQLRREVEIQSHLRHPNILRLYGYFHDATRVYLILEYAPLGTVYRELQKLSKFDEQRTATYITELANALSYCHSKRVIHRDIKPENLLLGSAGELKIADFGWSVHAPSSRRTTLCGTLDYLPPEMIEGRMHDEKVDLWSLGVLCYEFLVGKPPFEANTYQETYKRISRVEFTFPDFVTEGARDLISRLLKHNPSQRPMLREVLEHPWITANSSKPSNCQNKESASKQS

[41] = system: Receptor-type tyrosine-protein kinase FLT3 (Homo sapiens), P36888 [D835Y]; test: Inhibition of FLT3(D835Y) at 5 uM
[42] = system: Mus musculus; test: Toxicity in Swiss Webster mouse assessed as amylase level at 3 mg/kg, ip daily for 7 days measured after 7 days; format: organism-based; design: dose 3 mg/kg, route intraperitoneal; settings: in vivo, 168 h
[43] = target: Mitogen-activated protein kinase 14 (Homo sapiens) (UniProt Q16539); test: Inhibition of p38alpha at 5 uM
[44] = system: Mus musculus; test: Toxicity in Swiss Webster mouse assessed as Na+ level at 50 mg/kg, ip daily for 7 days measured after 7 days; format: organism-based; design: dose 50 mg/kg, route intraperitoneal; settings: in vivo, 168 h
[45] = target: Rho-associated protein kinase 2 (Homo sapiens) (UniProt O75116); test: Inhibition of ROCK2 at 5 uM

Work on `CCCOc1ccc(/C=C2\SC(=O)NC2=O)cc1` yielded an Activity [1] of 85 U/L, an inhibition [2] of 3% and an inhibition [3] of 1%. The Activity [4] was 11.7 g/dL, the Activity [5] was 0.2 mg/dL and the inhibition [6] was 10%. The Activity [7] was 0.61 ×10⁹ /L, the inhibition [8] was 4% and the inhibition [9] was 5%. For the same molecule, the inhibition [10] was 1%, the Activity [11] was 11 mg/dL and the Activity [12] was 87 mg/dL. The Activity [13] was 12.8 g/dL, the Activity [14] was 2.9 g/dL and the Activity [15] was 44 U/L. The Activity [16] was 85 U/L, the Activity [17] was 0.01 ×10⁹ /L and the inhibition [18] was -1%. For the same molecule, the Activity [19] was 3.3 g/dL, the Activity [20] was 0.2 mg/dL and the Activity [21] was 80 mg/dL. The inhibition [22] was -6%, the Activity [23] was 7.2 mmol/L and the inhibition [24] was -4%. It also gave an inhibition [25] of -1%, an Activity [26] of 7.3 mmol/L and an Activity [27] of 0.08 ×10⁹ /L. For the same molecule, the Activity [28] was 3.65 ×10⁹ /L, the inhibition [29] was -2% and the inhibition [30] was 68%. It also gave an inhibition [31] of 4%, an inhibition [32] of 1% and an Activity [33] of 760 U/L. For the same molecule, the Activity [34] was 5.7 mg/dL, the Activity [35] was 50% and the inhibition [36] was 5%. The inhibition [37] was -3%, the inhibition [38] was 5% and the inhibition [39] was 3%. It also gave an inhibition [40] of 4%, an inhibition [41] of 9% and an Activity [42] of 878 U/L. It also gave an inhibition [43] of 0%, an Activity [44] of 145 mmol/L and an inhibition [45] of 5%.
